From ChEMBL document CHEMBL4393740, “Preparation and biological evaluation of soluble tetrapeptide epoxyketone proteasome inhibitors” (Bioorg Med Chem, 2019)

Assays:
[1] = molecular target: T1, Proteasome Macropain subunit MB1 (Homo sapiens, UniProt P28074); assay: Inhibition of human chymotrypsin-like activity of 20S proteasome using Suc-LLVY-AMC as substrate pre-incubated for 10 mins followed by substrate addition and measured after 1 hr by spectrofluorimetry
T1 sequence (P28074 whole entry): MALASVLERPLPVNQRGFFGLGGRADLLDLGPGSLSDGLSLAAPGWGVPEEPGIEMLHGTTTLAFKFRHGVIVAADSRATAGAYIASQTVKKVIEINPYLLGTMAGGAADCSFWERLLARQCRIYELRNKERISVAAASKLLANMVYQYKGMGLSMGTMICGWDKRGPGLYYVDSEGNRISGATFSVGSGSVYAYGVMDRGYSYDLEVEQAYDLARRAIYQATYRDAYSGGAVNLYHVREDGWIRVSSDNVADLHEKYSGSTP

[2] = tested on: RPMI-8226; assay: Cytotoxicity against human RPMI8226 cells assessed as cell viability measured after 72 hrs by celltiter96 aqueous cell proliferation assay; format: functional, cell-based; conditions: RPMI-8226, 72 h
Outline: (§1)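 Suspension cells in log phase plated at 5000 (RPMI8226) or 10000 (U266B1) cells per well. Viability read after 72 h by MTS-type CellTiter 96 AQueous One assay on a plate reader. IC50 reported, three repeats.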

[3] = tested on: U-266; assay: Cytotoxicity against human U266B1 cells assessed as cell viability measured after 72 hrs by celltiter96 aqueous cell proliferation assay; format: functional, cell-based; conditions: U-266, 72 h; outline: as §1
[4] = Half life in rat liver microsomes at 1 uM pre-incubated for 5 mins followed by NADP+ addition and measured up to 20 mins by LC-MS analysis; format: ADME, Microsome
[5] = Half life in monkey liver microsomes at 1 uM pre-incubated for 5 mins followed by NADP+ addition and measured up to 20 mins by LC-MS analysis; format: ADME, Macaca mulatta, Microsome; conditions: rhesus monkey
[6] = Half life in BALB/c mouse liver microsomes at 1 uM pre-incubated for 5 mins followed by NADP+ addition and measured up to 20 mins by LC-MS analysis; format: ADME, Microsome
Outline: (§2)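 Mixture held 1 µM compound, 0.5 mg/mL microsomal protein (in-house pooled Balb/c mouse or pooled human), 100 mM Tris-HCl pH 7.4, and an NADPH-generating system (5 mM isocitric acid, 0.2 U/mL isocitric dehydrogenase, 5 mM MgCl2, 1 mM NADP+). Preincubated 5 min at 37 °C, started with NADP+, sampled at 0, 5, 10, 20 min. Quenched with cold acetonitrile containing 1 µM phenytoin internal standard. Compound loss measured by LC-MS/MS. Controls omitted NADPH and/or microsomes.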

[7] = Half life in dog liver microsomes at 1 uM pre-incubated for 5 mins followed by NADP+ addition and measured up to 20 mins by LC-MS analysis; format: ADME, Canis lupus familiaris, Microsome
[8] = Half life in human liver microsomes at 1 uM pre-incubated for 5 mins followed by NADP+ addition and measured up to 20 mins by LC-MS analysis; format: ADME, Microsome; outline: as §2
[9] = Intrinsic clearance in rat liver microsomes at 1 uM pre-incubated for 5 mins followed by NADP+ addition and measured up to 20 mins by LC-MS analysis; format: ADME, Microsome; conditions: read-out: CLH
[10] = Intrinsic clearance in BALB/c mouse liver microsomes at 1 uM pre-incubated for 5 mins followed by NADP+ addition and measured up to 20 mins by LC-MS analysis; format: ADME, Microsome; conditions: read-out: CLH; outline: as §2
[11] = Intrinsic clearance in dog liver microsomes at 1 uM pre-incubated for 5 mins followed by NADP+ addition and measured up to 20 mins by LC-MS analysis; format: ADME, Canis lupus familiaris, Microsome; conditions: read-out: CLH
[12] = Intrinsic clearance in monkey liver microsomes at 1 uM pre-incubated for 5 min followed by NADP+ addition and measured up to 20 mins by LC-MS analysis; format: ADME, Macaca mulatta, Microsome; conditions: rhesus monkey, read-out: CLH
[13] = Intrinsic clearance in human liver microsomes at 1 uM pre-incubated for 5 min followed by NADP+ addition and measured up to 20 mins by LC-MS analysis; format: ADME, Microsome; conditions: read-out: CLH; outline: as §2
[14] = tested on: ARH-77; assay: Antitumour activity against human ARH77 cells xenografted in nude mouse assessed as tumor growth at 5mg/kg, iv dosed at day 1 ,4, 8 ,11, 15 and 18 for 3 weeks and measured every 2 days by caliper method relative to control; format: functional
Outline: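 Nude mice given subcutaneous 1 × 10^7 ARH77 cells. Randomized at mean tumour 100-150 mm3 into treatment and control groups, n = 5. Dosed i.v. 5 mg/kg on days 1, 4, 8, 11, 15 and 18 for 3 weeks. Tumours sized by caliper, V = length×width²/2, RTV = Vt/V0. T/C% = mean RTV treated / mean RTV control × 100.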

[15] = molecular target: Voltage-gated inwardly rectifying potassium channel KCNH2 (Homo sapiens, UniProt Q12809); assay: Inhibition of human ERG in HEK293 cells assessed as effect on QT interval; format: cell-based
Voltage-gated inwardly rectifying potassium channel KCNH2, sequence (Q12809 whole entry): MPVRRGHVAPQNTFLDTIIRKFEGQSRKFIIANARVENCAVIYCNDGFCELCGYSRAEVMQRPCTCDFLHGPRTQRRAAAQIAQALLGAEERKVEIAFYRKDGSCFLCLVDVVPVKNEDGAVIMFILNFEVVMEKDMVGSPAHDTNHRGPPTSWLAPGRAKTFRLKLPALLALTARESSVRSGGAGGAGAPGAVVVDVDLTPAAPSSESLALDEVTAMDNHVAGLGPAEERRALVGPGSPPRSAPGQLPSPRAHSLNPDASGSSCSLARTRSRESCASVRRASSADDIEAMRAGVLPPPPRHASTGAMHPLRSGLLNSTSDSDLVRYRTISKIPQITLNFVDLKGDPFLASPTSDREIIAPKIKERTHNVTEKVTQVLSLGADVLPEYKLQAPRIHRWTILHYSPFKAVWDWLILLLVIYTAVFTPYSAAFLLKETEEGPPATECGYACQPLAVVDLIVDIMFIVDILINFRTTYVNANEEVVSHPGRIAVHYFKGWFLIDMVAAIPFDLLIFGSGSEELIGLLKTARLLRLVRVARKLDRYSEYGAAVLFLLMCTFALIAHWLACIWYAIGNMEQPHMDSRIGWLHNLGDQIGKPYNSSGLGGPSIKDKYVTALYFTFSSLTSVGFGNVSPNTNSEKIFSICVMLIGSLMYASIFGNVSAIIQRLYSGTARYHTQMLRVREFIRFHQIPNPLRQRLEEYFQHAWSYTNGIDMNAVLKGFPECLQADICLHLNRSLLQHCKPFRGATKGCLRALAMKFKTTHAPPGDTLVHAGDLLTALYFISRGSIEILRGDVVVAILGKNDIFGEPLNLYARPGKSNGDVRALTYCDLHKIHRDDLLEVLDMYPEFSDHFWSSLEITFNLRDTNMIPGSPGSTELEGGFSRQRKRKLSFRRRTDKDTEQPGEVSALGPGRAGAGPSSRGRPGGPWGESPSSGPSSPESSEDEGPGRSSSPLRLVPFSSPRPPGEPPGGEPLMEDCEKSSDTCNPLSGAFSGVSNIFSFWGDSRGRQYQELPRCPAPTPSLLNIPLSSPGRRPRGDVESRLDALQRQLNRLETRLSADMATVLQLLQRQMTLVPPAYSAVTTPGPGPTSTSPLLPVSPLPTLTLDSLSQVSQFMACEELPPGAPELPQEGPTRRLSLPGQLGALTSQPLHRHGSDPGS

In the case of `Cc1cc(C(=O)N[C@@H](CCc2ccccc2)C(=O)N[C@H](C(=O)N[C@@H](Cc2ccccc2)C(=O)N[C@@H](CC(C)C)C(=O)[C@@]2(C)CO2)C2CC2)no1`, the IC50 ([1]; read-out: IC50) is reported as 32 nM.

`Cc1cc(C(=O)N[C@@H](Cc2ccccn2)C(=O)N[C@@H](CC(C)C)C(=O)N[C@@H](Cc2ccccc2)C(=O)N[C@@H](CC(C)C)C(=O)[C@@]2(C)CO2)no1` showed an IC50 ([1]; read-out: IC50) of 60.7 nM.

Compound `CC(C)C[C@H](NC(=O)[C@H](Cc1cc2ccccc2s1)NC(=O)CN1CCOCC1)C(=O)N[C@@H](Cc1ccccc1)C(=O)N[C@@H](CC(C)C)C(=O)[C@@]1(C)CO1` has an IC50 ([1]; read-out: IC50) of 34.1 nM, an IC50 [2] of 53.8 nM and an IC50 [3] of 33.2 nM.

For `Cc1cc(C(=O)N[C@@H](CCc2ccccc2)C(=O)N[C@@H](Cc2cscn2)C(=O)N[C@@H](Cc2ccccc2)C(=O)N[C@@H](CC(C)C)C(=O)[C@@]2(C)CO2)no1`, the IC50 [1] was “Not Active”.

`CCCC[C@H](NC(=O)[C@H](Cc1ccccc1)NC(=O)[C@H](CC(C)C)NC(=O)[C@H](CCc1ccccc1)NC(=O)CN1CCOCC1)C(=O)[C@@]1(C)CO1` gave an IC50 ([1]; read-out: IC50) of 52.2 nM.

In the case of `Cc1cc(C(=O)N[C@@H](Cc2cscn2)C(=O)N[C@@H](CC(C)C)C(=O)N[C@@H](Cc2ccccc2)C(=O)N[C@@H](CC(C)C)C(=O)[C@@]2(C)CO2)no1`, the IC50 ([1]; read-out: IC50) is reported as 20.6 nM.

For `CC(C)C[C@H](NC(=O)[C@H](CCc1ccccc1)NC(=O)CN1CCOCC1)C(=O)N[C@@H](Cc1ccccc1)C(=O)N[C@@H](CCc1ccccc1)C(=O)[C@@]1(C)CO1`, the IC50 ([1]; read-out: IC50) was 729 nM.

For `CC(C)C[C@H](NC(=O)[C@H](CCc1ccccc1)NC(=O)CN1CCOCC1)C(=O)N[C@@H](Cc1ccccc1)C(=O)N[C@@H](Cc1ccccc1)C(=O)[C@@]1(C)CO1`, the IC50 ([1]; read-out: IC50) was 140 nM.

For `CC[C@H](NC(=O)[C@H](CCc1ccccc1)NC(=O)c1cc(C)on1)C(=O)N[C@@H](Cc1ccccc1)C(=O)N[C@@H](CC(C)C)C(=O)[C@@]1(C)CO1`, the IC50 ([1]; read-out: IC50) was 36.8 nM, the IC50 [2] was 47 nM and the IC50 [3] was 45.5 nM.

Compound `CC(C)C[C@H](NC(=O)[C@H](CCc1ccccc1)NC(=O)CN1CCOCC1)C(=O)N[C@@H](Cc1ccccc1)C(=O)N[C@@H](CC(C)C)C(=O)[C@@]1(C)CO1` [CARFILZOMIB] has a half-life at 1 µM [4] of 37.2 s, a half-life at 1 µM [5] of under 60 s and a half-life at 1 µM [6] of 20.4 s. For the same compound, the half-life at 1 µM [7] was 14.6 s, the half-life at 1 µM [8] was 17.2 s and the microsomal CLint at 1 µM [9] was 2230 µL/min/mg. For the same compound, the microsomal CLint at 1 µM [10] was 4100 µL/min/mg, the microsomal CLint at 1 µM [11] was 5670 µL/min/mg and the microsomal CLint at 1 µM [12] was over 1390 µL/min/mg. The microsomal CLint at 1 µM [13] was 4850 µL/min/mg, the T/C [14] was 34.6% and the IC50 [2] was 39.1 nM. For the same compound, the IC50 [3] was 35.7 nM and the IC50 [15] was 92100 nM.

`CCCC[C@H](NC(=O)[C@H](CC(C)C)NC(=O)[C@H](CCc1ccccc1)NC(=O)CN1CCOCC1)C(=O)N[C@@H](CC(C)C)C(=O)[C@@]1(C)CO1` showed an IC50 ([1]; read-out: IC50) of 162 nM.

In the case of `Cc1cc(C(=O)N[C@@H](CCc2ccccc2)C(=O)N[C@@H](CC2CCCC2)C(=O)N[C@@H](Cc2ccccc2)C(=O)N[C@@H](CC(C)C)C(=O)[C@@]2(C)CO2)no1`, the IC50 ([1]; read-out: IC50) is reported as 36.6 nM.

Work on `CC[C@H](NC(=O)[C@H](CC(C)C)NC(=O)[C@H](CCc1ccccc1)NC(=O)CN1CCOCC1)C(=O)N[C@@H](CC(C)C)C(=O)[C@@]1(C)CO1` yielded an IC50 ([1]; read-out: IC50) of 98.2 nM.

In the case of `CC[C@H](NC(=O)[C@H](Cc1ccccc1)NC(=O)[C@H](CC(C)C)NC(=O)[C@H](CCc1ccccc1)NC(=O)CN1CCOCC1)C(=O)[C@@]1(C)CO1`, the IC50 ([1]; read-out: IC50) is reported as 77.1 nM.

For `CC(C)C[C@H](NC(=O)[C@H](Cc1cscn1)NC(=O)CO)C(=O)N[C@@H](Cc1ccccc1)C(=O)N[C@@H](CC(C)C)C(=O)[C@@]1(C)CO1`, the IC50 ([1]; read-out: IC50) was 52.1 nM.

Compound `Cc1cc(C(=O)NCC(=O)N[C@@H](CC(C)C)C(=O)N[C@@H](Cc2ccccc2)C(=O)N[C@@H](CC(C)C)C(=O)[C@@]2(C)CO2)no1` has an IC50 ([1]; read-out: IC50) of 56.5 nM.
